From PubChem BioAssay
Measles CPE – compounds protecting cells from measles virus cytopathic effect, primary screen, measles RdRp inhibitor project, single point, MLSMR library, absorbance; AID 841, 2007; hit rate 1.5% among 140,000; protection (pct of control), % at 4 µM; Measles virus-infected cells, CPE protection; in the data active = protection mostly above about 24%, no sharp cut-off; inactive = mostly below about 26%
hDAT+cocaine – changed hDAT dopamine uptake under cocaine IC80, either direction, primary screen, cocaine antagonist project, cell-based, LLC-PK1 hDAT, [14C]-dopamine uptake, MLSMR; LLC-PK1 hDAT cells, [14C]-dopamine uptake with cocaine IC80; actives deviate in either direction; B-score at 10 µM; hit rate 1.3% among 110,000;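 active = Z score or B-score, a plate-position-corrected score, falls beyond the plate's 99.7% confidence bounds, in either direction; inactive = both scores lie inside the 99.7% bounds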;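 note: scored against the spread of the other compound wells on the same plate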
Target sequence (Q01959 whole entry, looked up): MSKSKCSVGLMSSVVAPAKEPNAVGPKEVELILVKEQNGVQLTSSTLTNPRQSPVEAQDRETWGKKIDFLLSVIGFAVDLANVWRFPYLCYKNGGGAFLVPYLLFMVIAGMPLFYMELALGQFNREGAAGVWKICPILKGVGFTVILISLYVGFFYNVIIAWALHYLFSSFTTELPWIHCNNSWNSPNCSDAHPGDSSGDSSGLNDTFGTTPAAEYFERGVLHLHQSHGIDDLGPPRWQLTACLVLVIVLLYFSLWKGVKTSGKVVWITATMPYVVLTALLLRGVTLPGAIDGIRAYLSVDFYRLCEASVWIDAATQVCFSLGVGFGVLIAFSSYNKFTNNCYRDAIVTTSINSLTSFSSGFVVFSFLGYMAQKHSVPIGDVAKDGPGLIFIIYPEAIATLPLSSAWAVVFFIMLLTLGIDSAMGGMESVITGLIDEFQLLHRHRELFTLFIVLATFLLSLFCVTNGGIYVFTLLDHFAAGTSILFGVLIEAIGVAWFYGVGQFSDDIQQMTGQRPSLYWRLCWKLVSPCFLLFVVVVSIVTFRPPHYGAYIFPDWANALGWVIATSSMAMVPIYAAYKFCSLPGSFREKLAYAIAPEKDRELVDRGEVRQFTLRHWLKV
RAM inhibit – inhibitors of the yeast RAM network, primary screen, dse1pr::URA3 reporter, 5-FOA selection; S. cerevisiae dse1pr::URA3 reporter, 5-FOA growth OD615, 2 d; analog-sensitive cbk1-as2 kinase mutant strain; inhibition, % at 50 µM; hit rate 1.8% among 190,000; AID 868, 2007;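 active = inhibition above a set limit, 3 SD over mean compound inhibition, cut at about 8.4% in these data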;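 note: 0% = DMSO-only wells with no growth and 100% = 10 µM 1-NA-PP1 full growth; inhibition rescues growth on 5-FOA so higher OD means more RAM inhibition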
Yeast lifespan up – compounds extending yeast replicative lifespan, primary screen, S. cerevisiae, OD615. S. cerevisiae growth with nicotinamide; deaD strain in restrictive glucose medium. inhibition of the nicotinamide effect, % at 10 µM. hit rate 0.68% among 130,000. AID 775, 2007;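 active = inhibition above a set limit, placed 3 SD over the median of all compounds, cut at about 26% in these data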;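 note: 0% = nicotinamide-treated wells and 100% = cells grown without nicotinamide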
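Material: Modified budding yeast, DeaD strain | Medium: Restrictive glucose medium | Probe or stimulus: 1.5 mM nicotinamide | Dosing: Single dose 10 µM compound, 0.25% DMSO | Times: 48 h at 30 °C | Technique: OD615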
BB579 growth dn – growth inhibitors of yeast BB579 in restrictive medium, primary screen, yeast lifespan-shortening project, S. cerevisiae; OD615, 48 h; inhibition, % at 10 µM; hit rate 0.51% among 140,000; AID 804, 2007;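 active = inhibition above a set limit, 3 SD over the mean compound inhibition, cut at about 44% in these data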
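Test system: Saccharomyces cerevisiae DeaD strain BB579, replicative lifespan model yeast | Buffer or medium: Restrictive CSMM-D medium | Doses: One dose, 10 µM compound with 0.25% DMSO | Incubation: 48 h exposure, 30 °C | Detection: Culture absorbance at 615 nm | Control set: Amphotericin B at 10 µg/mL as positive control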
WT yeast gro inh – growth inhibition of WT strain, primary screen, mitochondrial fusion inhibitor project, WT and mutant strains, chemical genetic; hit rate 2.1% among 190,000; mitochondrial fusion phenotypic screen; AID 1362, 2008; inhibition, % at 10 µM; in the data active = inhibition above about 58%; tested in S. cerevisiae
* marks the source's active call; other numbers are inactive results; / = no result given. Shown are actives, neighbours in structure and some others; about 6.1% of the full set was active somewhere.

SMILES	Measles CPE	hDAT+cocaine	RAM inhibit	Yeast lifespan up	BB579 growth dn	WT yeast gro inh
COc1ccccc1-c1nnc(SC(C)C(=O)O)n1-c1ccccc1 (stereo not given)	/	/	1.8	/	/	0.1
CC(C)CN(CC(C)C)C(=O)Cc1coc2ccc3ccccc3c12	4.8	-1.31	0.8	45.9	-27.9	-9.0
Oc1ccc(CN2CCN(c3ccccc3)CC2)c2cccnc12	4.4	-0.0142	1.5	/	-22.7	-10.7
O=[N+]([O-])c1ccc(Nc2nc(N/N=C\c3ccc4c(c3)OCO4)nc(N3CCCCC3)n2)cc1	3.2	0.462	10.8*	12.7	-15.5	31.5
Cc1ccccc1C(=O)NNC(=O)C(=O)N1CCCCC1	6.5	/	1.3	7.4	-25.2	-10.0
O=C(N/N=C\C=C\c1ccc2c(c1)OCO2)C1COc2cc3ccccc3cc2O1 (stereo not given)	37.2*	-0.364	3.8	-8.5	-32.3	38.7
CCN(CC)c1ccc(C(=O)N/N=C(\C)c2ccc(O)cc2)cc1	4.5	/	1.3	0.3	-33.4	-3.9
Cc1cc(SCC(=O)Nc2cccc(S(=O)(=O)NC3=NCCCCC3)c2)c(C)cc1Br	27.6*	/	8.2	1.5	-62.4	9.7
S=c1[nH]nc(C2CC2c2ccc(Cl)cc2)n1-c1ccc(Cl)cc1 (stereo not given)	30.6	/	0.7	-3.2	5.5	75.9*
CCN(Cc1cnn(C)c1)Cc1nc(Cc2ccccc2Cl)no1	/	/	1.0	/	/	-16.0
COc1ccccc1NC(=O)CSc1nnc(-c2ccco2)n1Cc1ccco1	24.8	0.661	1.6	-6.7	-14.6	0.6
CCC1(C)Cc2ccccc2-c2nc(NCCO)[nH]c(=O)c21 (stereo not given)	2.7	-2.9*	-0.1	-4.5	1.1	-3.4
CC(C)(C)c1ccc(/C=N/NC(=S)Nc2cccnc2)cc1	/	/	5.2	/	/	60.4*
CCCCCCCSc1nc(N)cc(=O)[nH]1	7.6	/	0.8	-12.6	15.5	-33.6
NNc1nc(-c2ccccc2Cl)nc2sc3c(c12)CCCC3	2.6	/	3.2	-7.4	18.3	6.4
Fc1ccccc1OCC1CCCN(Cc2nc(CC3CC3)no2)C1 (stereo not given)	/	/	-0.4	/	/	4.0
C=CCNC(=O)c1ccc(OC2CCN(S(=O)(=O)N(C)C)CC2)cc1	/	/	-0.1	/	/	-16.7
CSc1ccc(CN2CCN(Cc3ccc([N+](=O)[O-])cc3)CC2)cc1	/	/	-0.6	/	/	35.6
CCn1c(SCC(=O)Nc2nc3c(s2)CCCC3)nnc1-c1ccccc1	17.6	3.68*	0.0	-13.8	-16.9	1.2
Cc1cc(C)nc(SCC(=O)N/N=C/c2cc(C)n(-c3ccccc3C)c2C)n1	29.7	/	1.4	-3.6	-56.8	-10.3
Cc1ccccc1NC(=S)N(Cc1ccccn1)Cc1ccccc1Cl	/	/	1.9	/	/	68.6*
CC1CCCCN1C(=O)COC(=O)/C=C/c1ccc2ccccc2n1 (stereo not given)	/	/	1.0	/	/	-14.1
Nc1nc(CSc2nc3ccccc3s2)nc(Nc2ccccc2)n1	17.2	/	5.7	-5.5	-50.9	39.4
COc1ccc(-c2nnc(SCc3nc4ccccc4s3)n2C(C)C)cc1	5.1	3.86*	0.1	3.9	-36.6	-6.4
COc1ccc(O)c(C(=O)c2cc(C#N)c(=O)n(CC3CCCO3)c2)c1 (stereo not given)	3.4	-0.106	0.7	113.4*	-19.6	0.6
SMILES	Measles CPE	hDAT+cocaine	RAM inhibit	Yeast lifespan up	BB579 growth dn	WT yeast gro inh
CN(C)/C=C(/C#N)C(=O)c1cccc(Oc2ccc(C(C)(C)C)cc2)c1	19.8	0.242	5.8	2.1	-67.9	65.2*
Cc1cnc([N+](=O)[O-])n1CCOC(=O)NC(=O)c1ccccc1Cl	/	/	2.1	/	/	2.0
CCN(CC)c1ccc(C(=S)NCc2ccccc2)cc1	/	/	1.8	/	/	67.1*
Cc1cc(NC(=O)CSc2nnc(-c3ccncc3)n2-c2ccc(F)cc2)no1	/	/	-0.1	/	/	6.0
Clc1ccc(CNC2CCCC2)c(Cl)c1	7.5	-0.553	-0.3	-14.5	-23.4	7.7
O=C(CN(C(=O)c1csnn1)c1cccc2ccccc12)NC1CCCC1	/	/	-0.4	/	/	-4.0
CC(=O)Nc1ccc(-c2csc(Nc3cc(C)ccn3)n2)cc1	/	/	0.1	/	/	37.9
O=C(NCc1cccnc1)C1CCN(C(=O)c2ccc(Cl)cc2Cl)CC1	35.5*	0.0315	0.9	-9.4	-6.6	-15.5
Cc1cccc(C)c1OCCNC(=O)OCc1ccccc1	/	/	-0.5	/	/	15.8
O=C(/C=C/c1cccc([N+](=O)[O-])c1)NCCSCc1c(Cl)cccc1Cl	26.7	/	9.7*	-1.4	-45.7	30.4
CC(=O)Nc1cccc(-c2csc(Nc3cc(C)ccn3)n2)c1	3.9	3.12*	1.1	-13.4	-12.7	52.9
O=[N+]([O-])c1cc(S(=O)(=O)Nc2ccccc2)ccc1NCc1cccnc1	13.7	/	0.5	0.0	-23.5	-7.3
CCc1cc2cc3c(cc2nc1SCC(=O)Nc1cc(OC)c(OC)cc1C(=O)O)OCO3	/	/	9.5*	/	/	-9.1
CCN(C(=O)COc1ccc(C)nc1[N+](=O)[O-])C1CCS(=O)(=O)C1 (stereo not given)	31.4	/	1.1	2.1	-28.9	7.6
O=C(CN1C(=O)COc2ccccc21)Nc1ccc2c(c1)OCCO2	10.8	-0.521	2.6	54.1*	-32.0	-8.7
Cc1ccc2nc(NCCCO)nc(-c3ccccc3)c2c1	12.3	3.06*	-0.3	-10.8	-50.0	20.7
CN1C[C@H](C(=O)NC2(C)OC3(O)[C@@H]4CCCN4C(=O)[C@H](Cc4ccccc4)N3C2=O)CC2c3cccc4[nH]cc(c34)C[C@H]21 (stereo not given in full)	/	3.97*	/	/	/	/
CCOC(=O)C(=NC1CCS(=O)(=O)C1)NNc1ccc(Br)cc1 (stereo not given)	/	/	-0.8	/	/	58.9*
O=C1NCCc2c1[nH]c1ccccc21	8.0	-0.566	0.1	-17.2	-5.9	-15.7
Cc1cccc(C)c1NC(=O)CNC(=O)CCC(=O)c1cccs1	18.1	/	0.9	-0.9	-24.9	-19.2
CC(C)N1C(=O)/C(=C/c2nc3ccccc3c(=O)n2-c2ccccc2)c2ccccc21	3.8	-0.0315	6.8	33.0	-58.7	-8.2
